Compounds with a hit are over-represented: about 3% of the library has one in this group of screens.
TRPC6 activator: activates the mouse TRPC6 cation channel; B-score at 10 µM; AID 2550; Q61143; HEK293-TRPC6 membrane potential dye fluorescence; active compounds read high; 310,000 compounds, 0.13% hits;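 active means B-score of the integrated fluorescence ratio above library mean plus 3 SD, and starting fluorescence ratio within library mean plus 5 SD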;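 further: higher score means more depolarization so channel activation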
TRPC6 inhibitor: inhibitors of mouse TRPC6 channel. Q61143. HEK293-TRPC6, membrane potential dye, ACh-evoked depolarization; active compounds read low. B-score at 10 µM. 310,000 compounds, 1.1% hits;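 active means B-score under library mean minus 3 SD, initial fluorescence not abnormally high, positive integrated signal ratio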;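 further: B-score derived from integrated fluorescence ratio over the kinetic read; more negative B-score means stronger inhibition of depolarization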
TRPC4 agonist: TRPC4 (mouse) channel activation. HEK293 TRPC4beta/mu-opioid, Fluo4 calcium fluorescence; active compounds read high. AID 2237. B-score at 10 µM. Q9QUQ5. 310,000 compounds, 0.49% hits;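 active means B-score above 5 SD of library B-scores, and initial fluorescence ratio not above library mean plus 5 SD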;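 further: positive B-score marks a calcium rise read as TRPC4 activation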
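Material: HEK293 stable line with TRPC4beta plus mu-opioid receptor; technique: Fluo4 calcium-sensitive dye fluorescence, kinetic, 1 Hz baseline; timing: Fluo4 dye loading 45 min at room temperature, 110 s recording; controls: assay buffer as low control, maximal DAMGO as high control; read-out: integrated baseline-normalised fluorescence ratio, converted to per-well B score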
TRPC4 PAM: allosteric potentiators of mouse TRPC4 channel | AID 2227 | 310,000 compounds, 0.42% hits | B-score at 10 µM | Q9QUQ5 | HEK293 TRPC4beta/mu-opioid, DAMGO EC20, Fluo-4 Ca2+ flux; active compounds read high;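 active means B-score of calcium response area above 5 SD of library B-scores, with initial fluorescence ratio within 5 SD of library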;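 further: B-score of integrated fluorescence ratio over time as area under calcium response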
TRPC4 inh: blocks the mouse TRPC4 cation channel; Q9QUQ5; B-score at 10 µM; 300,000 compounds, 0.39% hits; HEK293 TRPC4beta/mu-opioid, DAMGO-evoked Fluo4 calcium flux; active compounds read low;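 active means B-score over 3 SD under the library average, no early fluorescence shift, positive overall ratio signal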
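Assay system: HEK293 cells with stable TRPC4beta plus mu-opioid receptor expression. Dosing: single dose. Measured by: Fluo4 Ca2+ flux fluorescence. Also added: DAMGO in two steps, submaximal then maximal. Read-out: B score from integrated Fluo4 fluorescence ratio.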
Kir21 block: inhibitors of mouse Kir2.1 inward-rectifier potassium channel; P35561; HEK293-Kir2.1, FluxOR thallium flux fluorescence; active compounds read low; B-score at 10 µM; 310,000 compounds, 0.85% hits;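 active means fluorescence ratio B-score at or below minus 3 SD of library scores, with starting-brightness B-score within 2 SD, cut at about -4.2 in these data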;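 further: channel flux triggered by added potassium and thallium sulfate stimulus; B-score of peak minus minimum fluorescence over baseline after thallium stimulus; more negative B-score means stronger Kir2.1 block with less thallium influx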
Target sequence (P35561 whole entry, looked up): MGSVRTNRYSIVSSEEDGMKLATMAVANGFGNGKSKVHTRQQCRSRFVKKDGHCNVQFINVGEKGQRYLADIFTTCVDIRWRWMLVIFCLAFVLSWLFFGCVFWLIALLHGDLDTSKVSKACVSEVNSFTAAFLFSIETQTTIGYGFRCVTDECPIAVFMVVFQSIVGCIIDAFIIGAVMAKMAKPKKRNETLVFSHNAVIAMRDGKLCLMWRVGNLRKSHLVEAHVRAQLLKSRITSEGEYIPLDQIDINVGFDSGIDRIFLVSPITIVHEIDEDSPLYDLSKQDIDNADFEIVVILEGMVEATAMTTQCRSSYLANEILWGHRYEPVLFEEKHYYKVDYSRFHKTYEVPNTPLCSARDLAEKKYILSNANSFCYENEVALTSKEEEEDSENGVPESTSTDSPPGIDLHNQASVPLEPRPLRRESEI
TRPC4 sel inh 2: second check of whether TRPC6 inhibitors also affect mouse TRPC4; shares compounds with TRPC6 inhibitor; HEK293 TRPC4/MOR, membrane potential dye fluorescence; channel activated by saturating DAMGO dose; inhibition, % at 10 µM; 920 compounds, 42% hits; AID 2776;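 active means compounds whose fluorescence signal differed from control wells by over 3 SD, either direction, in both duplicate plates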
TRPC4 spec: mouse TRPC4 off-target activity of TRPC6 inhibitors. 920 compounds, 61% hits. HEK293 TRPC4/mu-opioid, membrane potential fluorescence. shares compounds with TRPC6 inhibitor. activity change, negative = inhibition, % at 10 µM;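 active means rise or fall in signal beyond 3 SD of buffer-only wells in both replicate plates, either sign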;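 further: integrated kinetic ratio of fluorescence range over baseline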
HEK293 MPD ctr 2-1: second counter-screen for TRPC6 inhibitors: parental HEK293 cells. 920 compounds, 31% hits. shares compounds with TRPC6 inhibitor. signal change vs control, % at 10 µM. AID 2779. parental HEK293 membrane potential dye fluorescence; maximal acetylcholine challenge after compound addition;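 active means membrane potential signal moving either way by over 3 SD of the maximum-effect control, in both duplicate plates, meaning non-specific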
HEK293 MPD ctr-1: counter-screen for TRPC6 inhibitors: effect in parental HEK293 cells. AID 2780. shares compounds with TRPC6 inhibitor. membrane potential signal change, % at 10 µM. 920 compounds, 60% hits. parental HEK293 membrane potential dye fluorescence;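 active means membrane potential signal shifting up or down by more than 3 SD of buffer-only wells, on both duplicate plates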
HEK293 MPD ctr-2: parental HEK293 nonspecific activity of TRPC6 modulators. shares compounds with TRPC6 inhibitor. membrane potential dye fluorescence. membrane potential signal change, % at 10 µM. 2,400 compounds, 51% hits. AID 488924;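 active means membrane potential signal moves up or down beyond 5 SD from buffer-only wells, on both duplicate plates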
HEK293 MPD ctr 2-2: second check of TRPC6 modulator effects in parental HEK293 cells. shares compounds with TRPC6 inhibitor. membrane potential dye fluorescence; after compound, maximal acetylcholine stimulation. inhibition, % at 10 µM. 2,400 compounds, 14% hits;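 active means membrane potential signal drops by more than 5 SD from the mean control signal, in both duplicate plates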;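 further: plate controls were acetylcholine ECmax control wells for no effect and buffer only wells for full effect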
TRPC4 ctr mod: selectivity of TRPC6 modulators against mouse TRPC4; percent change from control (negative = decrease, positive = increase), % at 10 µM; shares compounds with TRPC6 inhibitor; HEK293 TRPC4/mu-opioid, membrane potential fluorescence; 2,400 compounds, 69% hits;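 active means membrane potential signal moved up or down beyond 5 SD of buffer control wells, in both duplicate plates, actives on both sides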;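 further: plate controls were assay buffer wells for no effect and DAMGO maximal-effect wells for full effect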
TRPC4/MOR inh 2: mouse TRPC4 off-target activity of TRPC6 modulators, second screen; inhibition, % at 10 µM; 2,400 compounds, 55% hits; AID 488928; shares compounds with TRPC6 inhibitor; HEK293 TRPC4/mu-opioid, membrane potential dye fluorescence; stimulated with maximal-effect DAMGO;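 active means drop in membrane potential signal beyond 5 SD of the control wells in both duplicate plates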;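 further: TRPC4 counter screen for TRPC6 hits run under conditions tuned for TRPC6 not TRPC4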
TRPC6 block conf: mouse TRPC6 inhibitor confirmation | shares compounds with TRPC6 inhibitor | HEK293-TRPC6, membrane potential dye, ACh-evoked depolarization | inhibition, % at 10 µM | 3,300 compounds, 43% hits;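 active means fluorescence ratio falls more than 5 SD below the full-stimulation control mean, in both duplicate runs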;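 further: integrated fluorescence ratio of peak minus minimum over baseline after agonist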
TRPC6 act confirm: mouse TRPC6 activator confirmation | shares compounds with TRPC6 inhibitor | HEK293-TRPC6 membrane potential dye fluorescence, FDSS | activation, % at 10 µM | 2,800 compounds, 11% hits | AID 488961;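 active means ratio signal rise beyond 5 SD above unstimulated control wells' mean, seen in both duplicate runs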;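 further: plate controls were buffer EC0 wells for no effect and acetylcholine ECmax response for full effect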
Active calls of the source: *; i = inactive; · = no result shown.

SMILES | TRPC6 activator | TRPC6 inhibitor | TRPC4 agonist | TRPC4 PAM | TRPC4 inh | Kir21 block | HEK293 MPD ctr-2 | HEK293 MPD ctr 2-2 | TRPC4 ctr mod | TRPC4/MOR inh 2 | TRPC6 block conf | TRPC6 act confirm | others
CC(NC(=O)Nc1nnc(C(F)(F)F)s1)(C(F)(F)F)C(F)(F)F | i | -7.3* | i | i | i | 1.18 | · | · | · | · | 87.0%* | · | TRPC4 sel inh 2=57.0%*;TRPC4 spec=50.7%*;HEK293 MPD ctr 2-1=i;HEK293 MPD ctr-1=30.4%*
COC(=O)CN1C(=O)S/C(=C/c2ccc(N3CCCCC3)o2)C1=O | 12.7* | i | i | i | i | -2.48 | 162.0%* | i | 90.5%* | i | i | 35.0%*
COc1cccc(NS(=O)(=O)c2ccc3[nH]cc(C(=O)NC4CC4)c(=O)c3c2)c1 | 14.3* | -8.87* | i | i | i | -3.82 | i | i | i | i | 58.0%* | 90.5%*
Cc1ccc(O)c(Sc2cc(C)ccc2O)c1 | i | -8.44* | i | i | -6* | -1.11 | · | · | · | · | 70.9%* | i | TRPC4 sel inh 2=i;TRPC4 spec=-13.4%*;HEK293 MPD ctr 2-1=i;HEK293 MPD ctr-1=-141.0%*
COc1ccc(/C=C2\COc3ccccc3C2=O)cc1OC | i | i | i | i | i | -1.9 | · | · | · | · | · | ·
COc1ccc([C@@H]2[C@@H]3C(=O)N(C(C)(C)C)C(=O)[C@@H]3[C@]3(Cc4ccccc4)C(=O)N(c4ccc(Br)cc4)C(=O)N23)cc1 | i | -6.08* | i | i | i | -0.58 | i | i | i | i | i | i
COc1ccc(N(C)C(=O)CN(C)S(=O)(=O)c2ccc3c(c2)c(=O)n(C)c(=O)n3C)c(OC)c1 | i | i | i | i | i | -1.3 | · | · | · | · | · | ·
Cc1ccccc1NC(C)C(=O)N/N=C/c1ccccc1OCc1cccc(Br)c1 (stereo not drawn) | i | -5.25* | i | i | i | 1.01 | i | i | i | i | i | i
CC(C)OC(=O)C(C)(C)Oc1ccc(C(=O)c2ccc(Cl)cc2)cc1 | i | i | i | i | i | -0.17 | · | · | · | · | · | ·
CC(C)C[C@@H](CO)N1CCN(Cc2ccccc2)CCC1=O | i | i | i | i | i | 0.1 | · | · | · | · | · | ·
N#Cc1c(-n2cccc2/C=N/O)sc2c1CCCC2 | i | -6.61* | i | i | i | -9.84* | · | · | · | · | 60.0%* | · | TRPC4 sel inh 2=i;TRPC4 spec=20.3%*;HEK293 MPD ctr 2-1=-30.0%*;HEK293 MPD ctr-1=17.6%*
O=C(NC1CC1)c1c[nH]c2ccc(S(=O)(=O)Nc3cccc(C(F)(F)F)c3)cc2c1=O | i | -5.22* | i | i | i | -0.88 | i | i | i | i | i | ·

Screening results: PubChem BioAssay, Johns Hopkins Ion Channel Center
